ChEMBL document CHEMBL5356937, “Dual FLT3/haspin kinase inhibitor based on 3H-pyrazolo[4,3-f]quinoline scaffold with activities against acute myeloid leukemia” (RSC Med Chem, 2023)
The source made the active and inactive calls. No cut-off for these calls is given here.

Experiments:
MOLM-14 [1] = experiment: Anticancer activity against human MOLM-14 cells assessed as cell growth inhibition at 50 nM incubated for 72 hrs by CellTiter-Blue Cell Viability Assay relative to control; assay type: functional
In short: (§1)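 Cells plated at 5000/well in RPMI with 10% FBS and penicillin-streptomycin, incubated 24 h at 37 °C, 5% CO2, then exposed to 50 nM compound for 72 h. Viability read by CellTiter-Blue, absorbance at 570 nm 3 h after addition; vehicle and cell-free controls included. Percent growth inhibition given as mean of triplicates.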

[2] = target: Receptor-type tyrosine-protein kinase FLT3 (Homo sapiens) (UniProt P36888); experiment: Inhibition of FLT3 (unknown origin) at 50 nM by ADP Glo kinase assay relative to control
In short: (§2)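 In-house ADP-Glo assay: 9 ng/µL kinase, 10 µM ATP, 20 µM peptide substrate, 50 nM inhibitor in 25 mM MOPS pH 7.2, 12.5 mM β-glycerophosphate, 25 mM MgCl2, 2 mM EDTA, 0.2 mM DTT, 40 µg/mL BSA. Incubated 3 h, quenched with GLO reagent 40 min, detection reagent 1 h, luminescence read. Percent inhibition, mean of triplicates.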

MV4-11 [3] = experiment: Anticancer activity against human MV4-11 cells assessed as cell growth inhibition at 50 nM incubated for 72 hrs by CellTiter-Blue Cell Viability Assay relative to control; assay type: functional; in short: as §1
[4] = target: T1, Serine/threonine-protein kinase haspin (Homo sapiens) (UniProt Q8TF76); experiment: Inhibition of haspin (unknown origin) at 50 nM by ADP Glo kinase assay relative to control; in short: as §2
T1 sequence (whole entry): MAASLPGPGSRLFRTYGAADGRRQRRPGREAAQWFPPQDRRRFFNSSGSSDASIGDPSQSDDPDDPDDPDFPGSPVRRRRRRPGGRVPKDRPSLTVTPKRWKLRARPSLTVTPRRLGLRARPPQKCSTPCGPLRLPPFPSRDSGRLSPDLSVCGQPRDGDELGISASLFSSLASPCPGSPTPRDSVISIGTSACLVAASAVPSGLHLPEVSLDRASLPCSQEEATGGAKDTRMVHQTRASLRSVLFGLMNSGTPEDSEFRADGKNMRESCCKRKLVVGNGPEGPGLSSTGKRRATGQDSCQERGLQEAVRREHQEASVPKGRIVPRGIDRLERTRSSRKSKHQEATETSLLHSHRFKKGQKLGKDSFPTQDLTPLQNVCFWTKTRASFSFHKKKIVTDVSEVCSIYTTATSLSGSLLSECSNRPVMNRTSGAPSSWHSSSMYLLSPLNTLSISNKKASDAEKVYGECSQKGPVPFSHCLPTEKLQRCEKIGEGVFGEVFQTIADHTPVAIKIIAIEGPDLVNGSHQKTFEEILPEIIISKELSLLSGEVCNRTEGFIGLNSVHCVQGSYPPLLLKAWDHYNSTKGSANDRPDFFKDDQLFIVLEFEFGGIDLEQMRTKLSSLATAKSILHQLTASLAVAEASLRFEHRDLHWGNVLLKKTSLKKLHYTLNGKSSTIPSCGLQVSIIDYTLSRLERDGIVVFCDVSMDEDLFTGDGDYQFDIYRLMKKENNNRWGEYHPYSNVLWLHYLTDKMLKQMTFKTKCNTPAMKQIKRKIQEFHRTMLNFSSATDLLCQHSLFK

[5] = target: T1, Serine/threonine-protein kinase haspin (Homo sapiens); experiment: Inhibition of haspin in human MOLM-14 cells assessed as reduction in histone H3 phosphorylation at Thr3 at 20 nM incubated for 24 hrs by immunoblotting analysis
[6] = target: Receptor-type tyrosine-protein kinase FLT3 (Homo sapiens) (UniProt P36888); experiment: Inhibition of FLT3 in human MOLM-14 cells assessed as reduction in phosphorylation of FLT3 at 5 to 100 nM incubated for 2 hrs by immunoblotting; assay type: cell-based; conditions: dose 5-100 nM
In short: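 MOLM-14 cells exposed to compound at 5, 20 or 100 nM for 2 h, lysed, protein normalized to BSA standard; SDS-PAGE, nitrocellulose transfer, overnight primary antibody, 2 h peroxidase secondary, chemiluminescent detection by CCD. Phospho-FLT3 bands normalized to actin; means of triplicates, SD.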

MOLM-14 [7] = experiment: Anticancer activity against human MOLM-14 cells expressing FLT3 F691L mutant assessed as reduction in cell proliferation incubated for 72 hrs CellTiter-Blue Cell Viability Assay; assay type: functional
In short: (§3)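 Cells grown in RPMI + 10% FBS + penicillin-streptomycin, seeded 5000 per well, left 24 h at 37 °C, 5% CO2, then given graded compound concentrations for 72 h. CellTiter-Blue viability read as absorbance at 570 nm after 3 h; vehicle and cell-free controls. Nonlinear regression gave GI50; points are means of triplicates, confirmed by two scientists on separate days.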

MV4-11 [8] = experiment: Anticancer activity against human MV4-11 cells assessed as reduction in cell proliferation incubated for 72 hrs CellTiter-Blue Cell Viability Assay; assay type: functional; in short: as §3
MOLM-14 [9] = experiment: Anticancer activity against human MOLM-14 cells assessed as reduction in cell proliferation incubated for 72 hrs CellTiter-Blue Cell Viability Assay; assay type: functional; in short: as §3
MOLM-14 [10] = experiment: Anticancer activity against human MOLM-14 cells expressing FLT3 D835Y mutant assessed as reduction in cell proliferation incubated for 72 hrs CellTiter-Blue Cell Viability Assay; assay type: functional; in short: as §3
[11] = target: Receptor-type tyrosine-protein kinase FLT3 (Homo sapiens, UniProt P36888, ITD); experiment: Inhibition of FLT3 ITD mutant (unknown origin)
[12] = target: Receptor-type tyrosine-protein kinase FLT3 (Homo sapiens, UniProt P36888, D835Y); experiment: Inhibition of FLT3 D835Y mutant (unknown origin)
DNA = experiment: Binding affinity to DNA (unknown origin) assessed as DNA intercalation; assay type: nucleic-acid assay; conditions: Homo sapiens

Row | SMILES | Activity (MOLM-14 [1]) [%] | inhibition [2] [%] | Activity (MV4-11 [3]) [%] | inhibition [4] [%] | also measured
1 | O=C(NCc1c[nH]cn1)c1ccc(-c2nc3ccc4[nH]ncc4c3c3c2CCCC3)cc1 | 67 | 49 | 62 | 54 | –
2 | O=C(NCc1ncc[nH]1)c1ccc(-c2nc3ccc4[nH]ncc4c3c3c2CCCC3)cc1F | 80 | 85 | 82 | 76 | –
3 | FC(F)(F)c1n[nH]cc1-c1nc2ccc3[nH]ncc3c2c2c1CCCC2 | 90 | 81 | 92 | 39 | –
4 | CCc1nc(C(N)=O)c(Nc2ccc(N3CCC(N4CCN(C)CC4)CC3)c(OC)c2)nc1NC1CCOCC1 [GILTERITINIB] | 87 | 93 | 91 | 11 | inhibition [5]: inactive
5 | O=C(NCCn1ccnc1)c1ccc(-c2nc3ccc4[nH]ncc4c3c3c2CCCC3)cc1 | 42 | 31 | 35 | 33 | –
6 | O=C(NCc1ncc[nH]1)c1ccc(-c2nc3ccc4[nH]ncc4c3c3c2CCCC3)c(F)c1 | 87 | 88 | 79 | 53 | –
7 | Cc1c[nH]c(CNC(=O)c2ccc(-c3nc4ccc5[nH]ncc5c4c4c3CCCC4)cc2)n1 | 96 | 94 | 94 | 97 | Activity [6]: Active; GI50 (MOLM-14 [7]): 2.2 nM; GI50 (MV4-11 [8]): 8.9 nM; GI50 (MOLM-14 [9]): 22.4 nM; GI50 (MOLM-14 [10]): 4.3 nM; IC50 [11]: 0.121 nM; IC50 [12]: 0.024 nM; Activity (DNA): inactive; inhibition [5]: Active
8 | O=C(NCc1ncc[nH]1)c1ccc(-c2nc3ccc4[nH]ncc4c3c3c2CCCC3)cc1 | 84 | 76 | 80 | 77 | –
9 | O=C(NCc1nccs1)c1ccc(-c2nc3ccc4[nH]ncc4c3c3c2CCCC3)cc1 | 55 | 53 | 60 | 68 | –
10 | O=C(NCc1nnc[nH]1)c1ccc(-c2nc3ccc4[nH]ncc4c3c3c2CCCC3)cc1 | 48 | 49 | 52 | 57 | –
11 | O=C(NCc1nnn[nH]1)c1ccc(-c2nc3ccc4[nH]ncc4c3c3c2CCCC3)cc1 | 50 | 51 | 41 | 57 | –
12 | O=C(NCCc1ncc[nH]1)c1ccc(-c2nc3ccc4[nH]ncc4c3c3c2CCCC3)cc1 | 73 | 71 | 69 | 78 | –
13 | O=C1c2c(O)ccc(O)c2C(=O)c2c(NCCNCCO)ccc(NCCNCCO)c21 | – | – | – | – | Activity (DNA): Active
14 | O=C(NCc1cc[nH]c1)c1ccc(-c2nc3ccc4[nH]ncc4c3c3c2CCCC3)cc1 | 39 | 46 | 28 | 41 | –
15 | Cn1ccnc1CNC(=O)c1ccc(-c2nc3ccc4[nH]ncc4c3c3c2CCCC3)cc1 | 21 | 14 | 25 | 26 | –
